From ChEMBL document CHEMBL2046370, “Beta-carboline alkaloids derived from the ascidian Synoicum sp” (Bioorg Med Chem, 2012)
Values after ≈ are worked out from the molar mass of the structure shown.

Experiments:
Micrococcus luteus = experiment: Antibacterial activity against Micrococcus luteus IFC 12708 after 24 hrs; format: functional; conditions: IFC 12708, 24 h
Salmonella typhimurium = experiment: Antibacterial activity against Salmonella typhimurium ATCC 14028 after 24 hrs; format: functional, Salmonella enterica subsp. enterica serovar Typhimurium; conditions: Salmonella enterica, ATCC 14028, 24 h
Bacillus subtilis = experiment: Antibacterial activity against Bacillus subtilis ATCC 6633 after 24 hrs; format: functional; conditions: ATCC 6633, 24 h
Staphylococcus aureus = experiment: Antibacterial activity against Staphylococcus aureus ATCC 6538p after 24 hrs; format: functional
Proteus vulgaris = experiment: Antibacterial activity against Proteus vulgaris ATCC 3851 after 24 hrs; format: functional; conditions: ATCC 3851, 24 h
Escherichia coli = experiment: Antibacterial activity against Escherichia coli ATCC 35270 after 24 hrs; format: functional; conditions: ATCC 35270, 24 h
A549 = experiment: Cytotoxicity against human A549 cells by MTT assay; format: functional; conditions: read-out: LC50 (the source's name)
Trichophyton rubrum = experiment: Antifungal activity against Trichophyton rubrum IFO 9185 after 48 to 72 hrs; format: functional
Aspergillus fumigatus = experiment: Antifungal activity against Aspergillus fumigatus HIC 6094 after 48 to 72 hrs; format: functional
[1] = tested on: Trichophyton mentagrophytes; experiment: Antifungal activity against Trichophyton mentagrophytes IFO 40996 after 48 to 72 hrs; format: functional
Candida albicans = experiment: Antifungal activity against Candida albicans ATCC 10231 after 48 to 72 hrs; format: functional
[2] = Inhibition of porcine cerebral cortex Na+/K+ ATPase assessed as formation of fluorescent 3-O-methylfluorescein from 3-O-methylfluorescein phosphate by fluorometry; format: tissue-based, Sus scrofa
Sortase A = molecular target: T1, Sortase A (Staphylococcus aureus, UniProt Q9S446); experiment: Inhibition of Staphylococcus aureus ATCC 6538p recombinant SrtA; set-up: species or system ATCC 6538p r
T1 sequence (Q9S446 whole entry): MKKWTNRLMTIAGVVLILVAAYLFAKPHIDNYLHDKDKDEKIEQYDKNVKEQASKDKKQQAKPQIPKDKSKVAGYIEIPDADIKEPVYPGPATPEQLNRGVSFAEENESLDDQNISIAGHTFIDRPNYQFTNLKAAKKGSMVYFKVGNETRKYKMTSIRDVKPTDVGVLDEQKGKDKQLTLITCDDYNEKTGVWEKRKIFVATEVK

Isocitrate lyase = Isocitrate lyase (Candida albicans, UniProt Q9P8Q7); experiment: Inhibition of Candida albicans recombinant ICL assessed as formation of glyoxylate phenylhydrazone by spectrophotometry
Isocitrate lyase, sequence (Q9P8Q7 whole entry): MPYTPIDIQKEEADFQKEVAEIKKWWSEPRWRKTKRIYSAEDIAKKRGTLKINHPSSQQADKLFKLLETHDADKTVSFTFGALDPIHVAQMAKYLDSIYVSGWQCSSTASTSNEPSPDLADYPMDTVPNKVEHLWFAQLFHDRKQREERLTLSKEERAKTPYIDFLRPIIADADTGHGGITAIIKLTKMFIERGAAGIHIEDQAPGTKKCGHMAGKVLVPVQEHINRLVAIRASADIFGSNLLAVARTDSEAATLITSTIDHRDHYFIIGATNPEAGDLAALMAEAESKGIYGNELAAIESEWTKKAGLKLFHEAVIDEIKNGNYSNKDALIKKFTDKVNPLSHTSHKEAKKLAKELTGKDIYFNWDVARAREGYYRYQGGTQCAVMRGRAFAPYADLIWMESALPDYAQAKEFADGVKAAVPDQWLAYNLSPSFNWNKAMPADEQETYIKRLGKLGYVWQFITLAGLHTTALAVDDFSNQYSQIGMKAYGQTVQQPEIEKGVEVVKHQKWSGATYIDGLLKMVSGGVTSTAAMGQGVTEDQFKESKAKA
Summary of the method: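 Recombinant enzyme assayed spectrophotometrically with isocitrate and phenylhydrazine present. Absorbance at 324 nm was monitored for glyoxylate phenylhydrazone formation, and IC50 was determined.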

SMILES	MIC (Micrococcus luteus)	MIC (Salmonella typhimurium)	MIC (Bacillus subtilis)	MIC (Staphylococcus aureus)	MIC (Proteus vulgaris)	MIC (Escherichia coli)	CC50 (A549)	MIC (Trichophyton rubrum)	MIC (Aspergillus fumigatus)	MIC [1]	MIC (Candida albicans)	IC50 [2]	IC50 (Sortase A)	IC50 (Isocitrate lyase)
CC1(C)S[C@@H]2[C@H](NC(=O)[C@H](N)c3ccccc3)C(=O)N2[C@H]1C(=O)O [AMPICILLIN]	0.39 mg/L (≈ 1.12 µM)	0.78 mg/L (≈ 2.23 µM)	0.78 mg/L (≈ 2.23 µM)	0.39 mg/L (≈ 1.12 µM)	0.39 mg/L (≈ 1.12 µM)	6.25 mg/L (≈ 17.9 µM)								
COc1cccc2c1C(=O)c1c(O)c3c(c(O)c1C2=O)C[C@@](O)(C(=O)CO)C[C@@H]3O[C@H]1C[C@H](N)[C@H](O)[C@H](C)O1 [DOXORUBICIN]							3.3 µM							
C[C@@H]1[C@H](O)[C@@H](C)/C=C/C=C/C=C/C=C/C=C/C=C/C=C/[C@H](O[C@@H]2O[C@H](C)[C@@H](O)[C@H](N)[C@@H]2O)C[C@@H]2O[C@](O)(C[C@@H](O)C[C@@H](O)[C@H](O)CC[C@@H](O)C[C@@H](O)CC(=O)O[C@H]1C)C[C@H](O)[C@H]2C(=O)O [AMPHOTERICIN B]								0.78 mg/L (≈ 0.844 µM)	0.78 mg/L (≈ 0.844 µM)	0.39 mg/L (≈ 0.422 µM)	0.39 mg/L (≈ 0.422 µM)			
O=C(c1cc(Br)c(O)c(Br)c1)c1nccc2c1[nH]c1ccccc12 [EUDISTOMIN Y5]	3.12 mg/L (≈ 7.01 µM)	0.78 mg/L (≈ 1.75 µM)	3.12 mg/L (≈ 7.01 µM)	6.25 mg/L (≈ 14 µM)	1.56 mg/L (≈ 3.5 µM)	100 mg/L (≈ 224 µM)	85.4 µM	> 100 mg/L	> 100 mg/L	> 100 mg/L	> 100 mg/L	19.8 µM	146 µM	
O=C(O)CC[N+](=O)[O-]														38.6 µM
O=C(c1ccc(O)cc1)c1nccc2c1[nH]c1ccc(Br)cc12 [EUDISTOMIN Y2]	25 mg/L (≈ 68.1 µM)	50 mg/L (≈ 136 µM)	25 mg/L (≈ 68.1 µM)	50 mg/L (≈ 136 µM)	25 mg/L (≈ 68.1 µM)	> 100 mg/L	65.6 µM	> 100 mg/L	> 100 mg/L	> 100 mg/L	6.25 mg/L (≈ 17 µM)	209 µM	> 272 µM	50.2 µM
Cc1ccc(S(=O)(=O)Oc2ccc(C(O)c3nccc4c3[nH]c3ccc(Br)cc34)cc2Br)cc1 (stereo unspecified) [EUDISTOMIN Y12]	> 100 mg/L	> 100 mg/L	> 100 mg/L	> 100 mg/L	> 100 mg/L	> 100 mg/L	63.3 µM	> 100 mg/L	> 100 mg/L	> 100 mg/L	> 100 mg/L		> 166 µM	> 166 µM
C[C@@H]1O[C@@H](O[C@H]2C[C@@H](O)[C@]3(CO)[C@H]4[C@H](O)C[C@]5(C)[C@@H](C6=CC(=O)OC6)CC[C@]5(O)[C@@H]4CC[C@]3(O)C2)[C@H](O)[C@H](O)[C@H]1O [OUABAIN]												6.3 µM		
Oc1ccc(C(O)c2nccc3c2[nH]c2ccccc23)cc1 (stereo unspecified) [EUDISTOMIN Y8]	100 mg/L (≈ 344 µM)	> 100 mg/L	100 mg/L (≈ 344 µM)	100 mg/L (≈ 344 µM)	> 100 mg/L	> 100 mg/L	> 344 µM	> 100 mg/L	> 100 mg/L	> 100 mg/L	> 100 mg/L	> 344 µM	> 344 µM	68.9 µM
O=C(c1cc(Br)c(O)c(Br)c1)c1nccc2c1[nH]c1cc(Br)ccc12 [EUDISTOMIN Y7]	1.56 mg/L (≈ 2.97 µM)	0.78 mg/L (≈ 1.49 µM)	0.78 mg/L (≈ 1.49 µM)	3.12 mg/L (≈ 5.95 µM)	0.78 mg/L (≈ 1.49 µM)	50 mg/L (≈ 95.2 µM)	59 µM	> 100 mg/L	> 100 mg/L	> 100 mg/L	> 100 mg/L	11.3 µM	> 190 µM	
Oc1c(Br)cc(C(O)c2nccc3c2[nH]c2ccccc23)cc1Br (stereo unspecified) [EUDISTOMIN Y10]	12.5 mg/L (≈ 27.9 µM)	12.5 mg/L (≈ 27.9 µM)	25 mg/L (≈ 55.8 µM)	25 mg/L (≈ 55.8 µM)	12.5 mg/L (≈ 27.9 µM)	> 100 mg/L	> 223 µM	> 100 mg/L	> 100 mg/L	> 100 mg/L	> 100 mg/L	122 µM	> 223 µM	
O=C(c1ccc(O)cc1)c1nccc2c1[nH]c1ccccc12 [EUDISTOMIN Y1]	> 100 mg/L	> 100 mg/L	> 100 mg/L	> 100 mg/L	> 100 mg/L	> 100 mg/L	59 µM	50 mg/L (≈ 173 µM)	50 mg/L (≈ 173 µM)	100 mg/L (≈ 347 µM)	50 mg/L (≈ 173 µM)		> 347 µM	48.2 µM
Oc1ccc(C(O)c2nccc3c2[nH]c2ccc(Br)cc23)cc1Br (stereo unspecified) [EUDISTOMIN Y9]	> 100 mg/L	> 100 mg/L	> 100 mg/L	6.25 mg/L (≈ 13.9 µM)	> 100 mg/L	> 100 mg/L	17.9 µM	> 100 mg/L	> 100 mg/L	> 100 mg/L	> 100 mg/L	33.3 µM	> 223 µM	
OC(c1ccccc1)c1nccc2c1[nH]c1ccc(Br)cc12 (stereo unspecified) [EUDISTOMIN Y13]	100 mg/L (≈ 283 µM)	> 100 mg/L	100 mg/L (≈ 283 µM)	> 100 mg/L	> 100 mg/L	> 100 mg/L	49 µM	> 100 mg/L	> 100 mg/L	> 100 mg/L	> 100 mg/L		> 283 µM	> 283 µM
Oc1c(Br)cc(C(O)c2nccc3c2[nH]c2ccc(Br)cc23)cc1Br (stereo unspecified) [EUDISTOMIN Y11]	3.12 mg/L (≈ 5.93 µM)	3.12 mg/L (≈ 5.93 µM)	3.12 mg/L (≈ 5.93 µM)	6.25 mg/L (≈ 11.9 µM)	3.12 mg/L (≈ 5.93 µM)	100 mg/L (≈ 190 µM)	> 190 µM	> 100 mg/L	> 100 mg/L	> 100 mg/L	> 100 mg/L	32.8 µM	> 190 µM	
O=C(c1cc(Br)c(O)c(Br)c1)c1nccc2c1[nH]c1ccc(Br)cc12 [EUDISTOMIN Y6]	1.56 mg/L (≈ 2.97 µM)	0.39 mg/L (≈ 0.743 µM)	1.56 mg/L (≈ 2.97 µM)	1.56 mg/L (≈ 2.97 µM)	0.78 mg/L (≈ 1.49 µM)	50 mg/L (≈ 95.2 µM)	60 µM	> 100 mg/L	> 100 mg/L	> 100 mg/L	> 100 mg/L	10.1 µM	> 190 µM	
O=C(c1ccc(O)c(Br)c1)c1nccc2c1[nH]c1ccc(Br)cc12 [EUDISTOMIN Y4]	1.56 mg/L (≈ 3.5 µM)	0.39 mg/L (≈ 0.874 µM)	0.78 mg/L (≈ 1.75 µM)	3.12 mg/L (≈ 7.01 µM)	0.39 mg/L (≈ 0.874 µM)	50 mg/L (≈ 112 µM)	48.4 µM	> 100 mg/L	> 100 mg/L	> 100 mg/L	> 100 mg/L	7.5 µM	163 µM	
